According to paper PMC8247405 (British Journal of Clinical Pharmacology, 2020):

Assays:
type‐2 diabetes patients [1] = system: type‐2 diabetes patients; design: species or system human; conditions: in vivo
type‐2 diabetes patients [2] = conditions: human, in vivo
[3] = Plasma pharmacokinetics in type-2 diabetes patients; format: in vivo, human; conditions: for AUC 0–24, mean / AUC 0–24, median / Cmax, mean / Cmax, median / Tmax, mean / Tmax, median / Rac_AUC 0–24 (accumulation ratio), mean / Rac_AUC 0–24 (accumulation ratio), median / Rac_C max (accumulation ratio), mean / Rac_C max (accumulation ratio), median: n 15
How it was run: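 Type-2 diabetes patients received 1 or 5 mg test compound orally once daily for 28 days (15 per dose cohort). Plasma was sampled at 4 and 12 h postdose on day 1, predose on days 2, 3 and 7, and 3 h postdose on days 14, 21 and 28. Samples were assayed by validated LC-MS/MS (LLOQ 5 ng/mL). Cmax, tmax, trapezoidal AUC0–24 and accumulation ratio were derived by a Bayesian population PK model built in healthy subjects.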

[4] = Plasma pharmacokinetics of SAR247799 in diabetic rats, 5-week chow dosing; format: in vivo, Zucker diabetic fatty (ZDF) rats; conditions: ZDF rats; for C (plasma concentration), mean / C (plasma concentration), median: 5 weeks postdosing; for AUC 0–24, mean / AUC 0–24, median: AUC0–24 = C × 24
How it was run: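 ZDF rats received test compound in chow at 0.002, 0.007 or 0.0245% w/w for 5 weeks. Plasma taken at 5 weeks was assayed by LC-MS/MS. AUC0–24 was computed as C × 24, taking the 5-week concentration as the average over the dosing interval.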

[5] = system: Zucker diabetic fatty (ZDF) rats; assay: Renal function; format: in vivo, rat; conditions: 5 weeks
How it was run: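 ZDF rats on control or test-compound chow (0.002, 0.007, 0.0245% w/w) for 5 weeks, with lean controls. Creatinine clearance = urinary creatinine × urine volume / plasma creatinine, in µL/min. Kruskal–Wallis with Wilcoxon post hoc tests versus ZDF control.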

type‐2 diabetes patients [6] = conditions: human, in vivo; remark: listed apart in the source
type‐2 diabetes patients [7] = conditions: human, in vivo; remark: listed apart in the source
[8] = cited from earlier work
[9] = system: Zucker diabetic fatty (ZDF) rats; assay: Plasma fructosamine in ZDF rats; format: in vivo, rat; conditions: any dose, 5‐week treatment
How it was run: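 ZDF rats were fed control chow or test-compound chow (0.002–0.0245% w/w) from 9 weeks of age; lean rats served as reference. K₂-EDTA blood was drawn from the caudal vein under isoflurane at baseline and after 5 weeks. It was centrifuged at 4°C, 10 min, 10 000 g, and plasma was stored at −80°C. Fructosamine was measured on a clinical chemistry analyser by a blinded experimenter.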

[10] = system: Zucker diabetic fatty (ZDF) rats; assay: Heart rate in ZDF rats; format: in vivo, rat; conditions: low, intermediate and high dose, 5 weeks
[11] = system: Zucker diabetic fatty (ZDF) rats; assay: Peripheral blood lymphocyte count in ZDF rats; format: in vivo, rat; conditions: 5 weeks
How it was run: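 Male ZDF Fa/Fa rats, randomised by body weight at 9 weeks to control chow or chow with test compound at 0.002, 0.007 or 0.0245% w/w for 5 weeks; lean Fa/+ rats on control chow served as reference. Caudal-vein K₂-EDTA blood was taken under 1.5–2% isoflurane at baseline and 5 weeks. Lymphocytes were counted in fresh blood. Analysis was blinded, with 1-way ANOVA and Dunnett's test versus ZDF control.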

type‐2 diabetes patients [12] = conditions: human, in vivo; remark: listed apart in the source
patients = conditions: in vivo; cited from earlier work
[13] = 0.007% (w/w) in chow (intermediate)

## Cc1cc(-c2nc3cnc(Oc4cccc(Cl)c4)nc3o2)cc(C)c1OCC(=O)O [SAR247799]
type‐2 diabetes patients [1]
  overall effect on FMD: dose‐dependent improvement in FMD
type‐2 diabetes patients [2]
  Patients with TEAE: Arthropod sting: 0 n (%)
  Patients with TEAE: Contusion: 0 n (%)
  Patients with TEAE: Diarrhoea: 0 n (%)
  Patients with TEAE: Dyspepsia: 0 n (%)
  Patients with TEAE: Headache: 1 (6.7%) n (%)
  Patients with TEAE: Injury, poisoning and procedural complications: 0 n (%)
  Patients with TEAE: Leading to treatment discontinuation: 0 n (%)
  Patients with TEAE: Nausea: 1 (6.7%) n (%)
  Patients with TEAE: Oropharyngeal pain: 0 n (%)
  Patients with TEAE: Otitis externa: 0 n (%)
  Patients with TEAE: Severe AE: 0 n (%)
  Patients with TEAE: Skin abrasion: 0 n (%)
  Patients with TEAE: Traumatic haematoma: 0 n (%)
  Patients with TEAE: Ventricular extrasystoles: 0 n (%)
  tolerability: well tolerated
[3]; 1‐mg/d human dose
  steady state AUC0–24h: 2.97 µg/mL
[3]; 5‐mg/d human dose
  steady state AUC0–24h: 14.9 µg/mL
[3]; day 1, 1 mg oral once daily
  AUC 0–24, mean: 1030 ng·h/mL
  AUC 0–24, median: 983 ng·h/mL
  Cmax, mean: 57.4 ng/mL
  Cmax, median: 53.8 ng/mL
  Tmax, mean: 2.68 h
  Tmax, median: 2.50 h
[3]; day 1, 5 mg oral once daily
  AUC 0–24, mean: 5310 ng·h/mL
  AUC 0–24, median: 5310 ng·h/mL
  Cmax, mean: 310 ng/mL
  Cmax, median: 315 ng/mL
  Tmax, mean: 2.42 h
  Tmax, median: 2.50 h
[3]; day 1 to day 14, 1 and 5 mg/d
  accumulation ratio: 2.5–2.9
[3]; day 14, 1 mg oral once daily
  AUC 0–24, mean: 2970 ng·h/mL
  AUC 0–24, median: 2780 ng·h/mL
  Cmax, mean: 152 ng/mL
  Cmax, median: 147 ng/mL
  Rac_AUC 0–24 (accumulation ratio), mean: 2.86
  Rac_AUC 0–24 (accumulation ratio), median: 2.70
  Rac_C max (accumulation ratio), mean: 2.66
  Rac_C max (accumulation ratio), median: 2.50
  Tmax, mean: 2.24 h
  Tmax, median: 2.25 h
[3]; day 14, 5 mg oral once daily
  AUC 0–24, mean: 14900 ng·h/mL
  AUC 0–24, median: 14800 ng·h/mL
  Cmax, mean: 779 ng/mL
  Cmax, median: 760 ng/mL
  Rac_AUC 0–24 (accumulation ratio), mean: 2.79
  Rac_AUC 0–24 (accumulation ratio), median: 2.73
  Rac_C max (accumulation ratio), mean: 2.54
  Rac_C max (accumulation ratio), median: 2.46
  Tmax, mean: 2.15 h
  Tmax, median: 2.25 h
[4]; 0.002% (w/w) in chow (low)
  C (plasma concentration), mean: 0.0944 µg/mL
  C (plasma concentration), median: 0.0917 µg/mL
  AUC 0–24, mean: 2270 ng·h/mL
  AUC 0–24, median: 2200 ng·h/mL
[4]; [13]
  C (plasma concentration), mean: 0.423 µg/mL
  C (plasma concentration), median: 0.432 µg/mL
  AUC 0–24, mean: 10200 ng·h/mL
  AUC 0–24, median: 10400 ng·h/mL
[4]; 0.0245% (w/w) in chow (high)
  C (plasma concentration), mean: 4.43 µg/mL
  C (plasma concentration), median: 4.60 µg/mL
  AUC 0–24, mean: 106000 ng·h/mL
  AUC 0–24, median: 110000 ng·h/mL
[4]; for a 3.5‐fold increase in dose
  increase in plasma concentration, high vs intermediate dose: 10.5 fold
[4]; intermediate dose
  steady state AUC0–24h: 10.2 µg/mL
[4]; low dose
  steady state AUC0–24h: 2.27 µg/mL
[5]; high dose
  change in creatinine clearance: lesser (nonsignificant) increase
  reduction in urinary protein:creatinine ratio: statistically significant
[5]; intermediate dose
  effect on urinary output: significantly blunted the increase in urinary output
  fractional excretion of electrolytes (Na+ and Cl−): levels similar to lean control rats
  increase in creatinine clearance compared to vehicle‐treated ZDF rats: 2.5 fold
  reduction in urinary protein:creatinine ratio: statistically significant
[5]; low dose
  change in creatinine clearance: no increase
[5]; low to high dose
  effect on urinary protein:creatinine ratio: dose‐dependent reduction
[5]; lowest dose
  effect on urinary protein:creatinine ratio: partial effect
type‐2 diabetes patients [6]
  lymphocytes, mean reductions vs placebo: < 8%
type‐2 diabetes patients [7]
  heart rate increase: no increase
  heart rate, mean difference vs placebo (maximum decrease): −6.4 beats/min
  mean heart rate increase: 0–4 beats/min
[8]
  elimination half‐life: 32 h
[9]
  effect on plasma fructosamine: did not alter fructosamine levels
[10]
  effect on heart rate: None of the doses of SAR247799 altered heart rate
[11]; high dose 0.0245% (w/w) chow
  decrease in peripheral blood lymphocytes: 35%
[11]; intermediate dose 0.007% (w/w) chow
  effect on peripheral blood lymphocytes: did not reduce lymphocytes
[11]; low dose 0.002% (w/w) chow
  effect on peripheral blood lymphocytes: did not reduce lymphocytes
type‐2 diabetes patients [12]
  effect on blood pressure: did not affect blood pressure

## CCC(CC)CC1(C(=O)Nc2ccccc2SC(=O)C(C)C)CCCCC1 [dalcetrapib]
patients
  effect on FMD and CV events: neutral on both FMD and CV events
